Measured values taken from ChEMBL document CHEMBL1128351, “A novel pyrrolidine analog of histamine as a potent, highly selective histamine H3 receptor agonist” (J Med Chem, 1995).
Activity calls are given as the source filed them. The calls are words filed in the database; no cut-off is given here.

Assays:
Histamine H3 receptor = Histamine H3 receptor (Cavia porcellus, UniProt Q9JI35); assay: Binding affinity against Histamine H3 receptor
Procedure, shortened: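 H3 receptor binding Ki values are the mean of two independent experiments, with errors given as the range from the mean.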

Cavia porcellus [1] = assay: Effective dose was tested in vivo for 50% inhibition by an H1 histamine-mediated bronchospasm in guinea pig; format: functional; details: Bronchiole
Histamine H1 receptor = Histamine H1 receptor (Cavia porcellus, UniProt P31389); assay: Binding affinity against H1 receptor
Cavia porcellus [2] = assay: Effective dose was tested in vivo for 50% inhibition by an electrically induced CNS hypertension model after iv administration.; format: functional
Procedure, shortened: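 H3 agonist activity was measured in a CNS hypertension model with intravenous dosing. Values are ED50 in mg/kg, or % of the activity of the reference H3 agonist at 0.3 mg/kg.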

[3] = molecular target: Histamine H1 receptor (Cavia porcellus) (UniProt P31389); details: Ileum
Cavia porcellus [4] = assay: Effective dose was tested in vivo for 50% inhibition by an H1 histamine-mediated bronchospasm after iv administration in guinea pig; format: functional; details: Bronchiole
Procedure, shortened: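 Given intravenously and measured in an H1 histamine-mediated bronchospasm model. Value is expressed as ED50 in mg/kg.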

[5] = molecular target: Histamine H3 receptor (Cavia porcellus) (UniProt Q9JI35); details: Ileum
[6] = molecular target: Histamine H1 receptor (Cavia porcellus) (UniProt P31389); details: Ileum, 10 uM
[7] = molecular target: Histamine H3 receptor (Cavia porcellus) (UniProt Q9JI35); details: Ileum, 1 uM

Chain of Histamine H1 receptor (P31389 whole entry): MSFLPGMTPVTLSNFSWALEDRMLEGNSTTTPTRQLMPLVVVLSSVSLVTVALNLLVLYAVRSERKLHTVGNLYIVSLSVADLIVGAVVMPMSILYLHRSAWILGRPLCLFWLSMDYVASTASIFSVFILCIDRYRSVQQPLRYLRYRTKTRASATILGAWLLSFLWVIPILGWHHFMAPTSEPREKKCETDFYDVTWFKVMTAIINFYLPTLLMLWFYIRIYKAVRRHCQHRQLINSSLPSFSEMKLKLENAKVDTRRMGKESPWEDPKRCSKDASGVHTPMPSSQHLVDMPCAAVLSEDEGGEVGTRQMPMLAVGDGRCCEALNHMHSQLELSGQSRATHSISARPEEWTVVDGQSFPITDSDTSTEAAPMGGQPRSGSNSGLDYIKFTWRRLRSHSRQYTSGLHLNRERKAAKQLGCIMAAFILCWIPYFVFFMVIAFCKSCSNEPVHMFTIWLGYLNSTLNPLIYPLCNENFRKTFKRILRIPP
Chain of Histamine H3 receptor (Q9JI35 whole entry): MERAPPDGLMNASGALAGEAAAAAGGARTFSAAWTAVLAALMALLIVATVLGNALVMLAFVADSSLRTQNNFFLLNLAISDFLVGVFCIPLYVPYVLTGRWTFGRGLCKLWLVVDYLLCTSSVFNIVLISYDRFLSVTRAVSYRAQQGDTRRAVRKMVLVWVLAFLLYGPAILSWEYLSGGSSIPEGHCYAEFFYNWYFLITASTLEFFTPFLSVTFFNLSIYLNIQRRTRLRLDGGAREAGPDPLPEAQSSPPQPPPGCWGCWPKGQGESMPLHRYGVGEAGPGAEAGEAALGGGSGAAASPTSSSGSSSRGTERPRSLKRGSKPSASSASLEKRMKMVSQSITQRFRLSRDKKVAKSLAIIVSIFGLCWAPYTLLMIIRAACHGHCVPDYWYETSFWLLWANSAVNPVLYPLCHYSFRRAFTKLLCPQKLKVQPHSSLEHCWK
Chain of Histamine H3 receptor (Cavia porcellus) (Q9JI35 whole entry): as above
Chain of Histamine H1 receptor (Cavia porcellus) (P31389 whole entry): as the sequence (P31389 whole entry) above

| Compound | Ki (Histamine H3 receptor) | Ki (Histamine H1 receptor) | other results |
| --- | --- | --- | --- |
| C[C@@]1(N)CCCC[C@@H]1c1cnc[nH]1 (racemic) | > 2000 nM |  |  |
| C[C@]1(N)CCCC[C@@H]1c1c[nH]cn1 (racemic) | > 2000 nM |  |  |
| C[C@H]1NCC[C@@H]1c1c[nH]cn1 [listing 1 of 2 here] | 2.8 nM | > 10000 nM | ED50 (Cavia porcellus [1]): > 100 mg/kg; ED50 (Cavia porcellus [2]): 0.18 mg/kg |
| C[C@@H](N)Cc1c[nH]cn1 | 1.5 nM | > 10000 nM | pD2 [3]: 5.4; ED50 (Cavia porcellus [4]): 1.7 mg/kg; ED50 (Cavia porcellus [2]): 0.1 mg/kg; pD2 [5]: 8.2 |
| C[C@H]1NCC[C@@H]1c1c[nH]cn1 [listing 2 of 2 here] |  |  | pD2 [6]: inactive; pD2 [5]: 7.1 |
| N[C@H]1CCC[C@@H]1c1cnc[nH]1 (racemic) | 740 nM |  |  |
| C[C@H]1NCC[C@@H]1c1c[nH]cn1 (racemic) | 8.7 nM |  |  |
| C[C@@H]1NCC[C@H]1c1c[nH]cn1 | 33 nM | > 10000 nM | pD2 [7]: inactive |
| C[C@@H](N)[C@@H](C)c1c[nH]cn1 (racemic) | 11 nM |  |  |
| C[C@H](c1c[nH]cn1)[C@@H](C)N (racemic) | 0.8 nM |  |  |
